Laboratory results published in ChEMBL document CHEMBL2016487, “Pyrazolopyrimidines as dual Akt/p70S6K inhibitors” (Bioorg Med Chem Lett, 2012).

Assays:
[1] = biological target: T1, Ribosomal protein S6 kinase beta-1 (Homo sapiens, UniProt P23443); test: Inhibition of p70S6K after 3 hrs by luciferase based chemiluminescence assay
[2] = biological target: T2, RAC-alpha serine/threonine-protein kinase (Homo sapiens, UniProt P31749); test: Inhibition of AKT1-mediated GSK3beta phosphorylation in human PC3 cells after 3 hrs by chemiluminescence assay; assay type: cell-based, PC-3
Summary of the method: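 PC-3 cells seeded at 7.5 × 10³ cells/well, grown 24 h, then serum-starved 24 h. Compound treatment 3 h in triplicate (0.2% DMSO final), followed by 100 ng/ml IGF1 for 30 min. Fixed and processed as a cell ELISA using anti-phospho-GSK3β (S9) and anti-total-GSK3β antibodies, chemiluminescent read-out.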

[3] = biological target: T1, Ribosomal protein S6 kinase beta-1; test: Inhibition of p70S6K-mediated ribosomal protein S6 phosphorylation in human A549 cells after 3 hrs by chemiluminescence assay; assay type: cell-based
Summary of the method: (§1)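 A549 or PC-3 cells seeded at 7.5 × 10³ cells/well in DMEM with heat-inactivated 10% FBS, 1% penicillin–streptomycin, 1% non-essential amino acids, grown 48 h at 37 °C, 5% CO₂. Treated 3 h with compound at 1.2–300 nM, triplicate, 0.2% DMSO final. Fixed in 4% formaldehyde, blocked, probed with anti-phospho-S6 (Ser240/244) and anti-total-S6 overnight at 4 °C, chemiluminescent read-out.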

[4] = biological target: T1, Ribosomal protein S6 kinase beta-1; test: Inhibition of p70S6K-mediated ribosomal protein S6 phosphorylation in human PC3 cells after 3 hrs by chemiluminescence assay; assay type: cell-based, PC-3; summary of the method: as §1
[5] = biological target: T2, RAC-alpha serine/threonine-protein kinase; test: Inhibition of AKT1 after 3 hrs by luciferase based chemiluminescence assay
[6] = system: PC-3; test: Anticancer activity against human PC3 prostate tumor cell xenografted model at 100 mg/kg, po qd for 15 days; assay type: functional; details: PC-3, 360 h, read-out: TGI
[7] = Drug metabolism in mouse liver microsomes at 15 uM after 30 mins; assay type: ADME, Microsome; details: read-out: Drug metabolism
Summary of the method: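 Mouse liver microsomes at 0.5 mg/mL, incubated 30 min with compound at 15 µM; value reported as % conversion.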

[8] = Half life in rat at 5 mg/kg, iv; assay type: ADME, organism-based; design: dose 5 mg/kg, route intravenous; details: in vivo
[9] = system: Rattus norvegicus; test: Dose normalized AUC in rat at 5 mg/kg, po; assay type: ADME, organism-based; design: dose 5 mg/kg, route oral; details: in vivo
[10] = Oral bioavailability in rat at 5 mg/kg; assay type: ADME, organism-based; details: in vivo
[11] = Half life in rat at 5 mg/kg, po; assay type: ADME, organism-based; design: dose 5 mg/kg, route oral; details: in vivo
[12] = Plasma concentration in mouse at 100 mg/kg after 1 hr; assay type: ADME, organism-based; design: dose 100 mg/kg
Summary of the method: (§2)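 Mouse plasma levels measured 1 and 4 h after a 100 mg/kg dose.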

[13] = Volume of distribution in rat at 5 mg/kg; assay type: ADME, organism-based; design: dose 5 mg/kg; details: in vivo
[14] = system: Rattus norvegicus; test: Dose normalized AUC in rat at 5 mg/kg, iv; assay type: ADME, organism-based; design: dose 5 mg/kg, route intravenous; details: in vivo
[15] = Cmax in rat at 5 mg/kg, po; assay type: ADME, organism-based; design: dose 5 mg/kg, route oral; details: in vivo
[16] = Cmax in rat at 5 mg/kg, iv; assay type: ADME, organism-based; design: dose 5 mg/kg, route intravenous; details: in vivo
[17] = Clearance in rat at 5 mg/kg; assay type: ADME, organism-based; design: dose 5 mg/kg; details: in vivo
[18] = Plasma concentration in mouse at 100 mg/kg after 4 hrs; assay type: ADME, organism-based; design: dose 100 mg/kg; summary of the method: as §2

T2 sequence (P31749 whole entry): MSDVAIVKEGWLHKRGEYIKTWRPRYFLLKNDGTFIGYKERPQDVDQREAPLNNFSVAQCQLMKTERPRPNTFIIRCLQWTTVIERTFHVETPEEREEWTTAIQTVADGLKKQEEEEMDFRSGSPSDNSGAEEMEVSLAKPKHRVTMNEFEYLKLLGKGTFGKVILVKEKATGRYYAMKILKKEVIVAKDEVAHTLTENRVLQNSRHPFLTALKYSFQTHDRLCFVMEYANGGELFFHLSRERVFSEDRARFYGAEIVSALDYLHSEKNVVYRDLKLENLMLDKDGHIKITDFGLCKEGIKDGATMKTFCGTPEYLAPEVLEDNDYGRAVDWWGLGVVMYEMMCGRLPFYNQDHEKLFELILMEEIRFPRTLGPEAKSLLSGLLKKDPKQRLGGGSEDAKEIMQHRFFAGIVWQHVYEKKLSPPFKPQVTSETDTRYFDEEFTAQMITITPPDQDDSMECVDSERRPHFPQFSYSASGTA
T1 sequence (P23443 whole entry): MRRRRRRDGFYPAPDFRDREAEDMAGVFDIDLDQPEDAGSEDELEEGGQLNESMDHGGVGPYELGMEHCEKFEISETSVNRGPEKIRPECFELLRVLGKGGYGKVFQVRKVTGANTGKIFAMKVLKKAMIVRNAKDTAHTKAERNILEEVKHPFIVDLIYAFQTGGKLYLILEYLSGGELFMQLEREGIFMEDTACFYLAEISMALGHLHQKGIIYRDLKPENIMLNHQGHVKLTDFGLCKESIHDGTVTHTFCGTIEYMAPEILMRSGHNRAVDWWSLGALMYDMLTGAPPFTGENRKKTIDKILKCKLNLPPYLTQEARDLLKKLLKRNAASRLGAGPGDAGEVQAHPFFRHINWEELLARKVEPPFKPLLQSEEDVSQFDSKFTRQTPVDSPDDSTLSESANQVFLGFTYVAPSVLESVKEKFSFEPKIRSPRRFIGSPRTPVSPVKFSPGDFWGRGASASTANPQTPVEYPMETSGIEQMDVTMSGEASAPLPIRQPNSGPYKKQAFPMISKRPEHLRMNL

Structure (SMILES) | IC50 [1] | IC50 [2] | IC50 [3] | IC50 [4] | IC50 [5] | inhibition in vivo at 100 mg/kg [6] | metabolised at 0.5 h, 15 µM [7] | half-life [8] | AUC/dose [9] | bioavailability [10] | half-life [11] | concentration at 1 h [12] | Vd [13] | AUC/dose [14] | Cmax [15] | Cmax [16] | clearance [17] | concentration at 4 h [18]
Cc1c(NCCN2CCCC2)cc(CCC(C)(C)C)cc1N1CCN(c2ncnc3[nH]nc(Br)c23)CC1 | 0.002 µM | 1.98 µM | 0.116 µM | 0.203 µM | 0.007 µM |  |  |  |  |  |  |  |  |  |  |  |  | 
CCc1n[nH]c2ncnc(N3CCN(c4cc(Cl)cc(NCCN(C)C)c4C)CC3)c12 | 0.002 µM | 9.03 µM | 0.045 µM | 0.211 µM |  | 49% | 29% |  |  |  |  |  |  |  |  |  |  | 
COC(=O)c1cc(NCCN2CCCC2)c(C)c(N2CCN(c3ncnc4[nH]nc(Br)c34)CC2)c1 | 0.002 µM | 1.84 µM | 0.044 µM | 0.052 µM | 0.005 µM |  |  |  |  |  |  |  |  |  |  |  |  | 
Cc1c(NCCN(C)C)cc(Cl)cc1N1CCN(c2ncnc3[nH]nc(Br)c23)CC1 | 0.002 µM | 4.28 µM | 0.043 µM | 0.141 µM |  |  | 50% |  |  |  |  |  |  |  |  |  |  | 
Cc1c(NCCN2CCCC2)cc(C(=O)Nc2ccccc2)cc1N1CCN(c2ncnc3[nH]nc(Br)c23)CC1 | 0.001 µM | 7.81 µM | 0.014 µM | 0.19 µM | 0.013 µM |  |  |  |  |  |  |  |  |  |  |  |  | 
CCC(=O)c1cc(NCCN2CCCC2)c(C)c(N2CCN(c3ncnc4[nH]nc(Br)c34)CC2)c1 | 0.001 µM | 0.976 µM | 0.018 µM | 0.025 µM | 0.005 µM |  |  | 3.1 h | 0.15 µM·kg·h/mg | 28% | 2.9 h | 2 µM | 10.5 L/kg | 0.56 µM·kg·h/mg | 0.14 µM | 1.44 µM | 2.94 L/h/kg | 2 µM
CCOc1cc(NCCN2CCCC2)c(C)c(N2CCN(c3ncnc4[nH]nc(Br)c34)CC2)c1 | 0.002 µM | 9.07 µM | 0.197 µM |  | 0.056 µM |  |  |  |  |  |  |  |  |  |  |  |  | 
